Compound activity: PubChem BioAssay, Broad Institute
PGC1a acetyl inh = modulators of PGC1a acetylation. U2OS PGC1a acetylation, AlphaScreen anti-acetyl-lysine; with virally co-expressed GCN5 acetyltransferase. inhibition, % at 15.6 µM. 0.17% of 350,000 active;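 active = every replicate shows inhibition of at least 40%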
Env fusion inh = blocks HIV Env-driven cell-cell fusion; 1.1% of 360,000 active; AID 651610; inhibition, % at 12.3 µM; HeLa-JRFL Env/CEM21 cell fusion, luciferase;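 active = mean replicate inhibition score of at least 50 and every replicate individually at or above 50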
ERAP1 inh = blocks human ERAP1 aminopeptidase activity. Q9NZ08. recombinant ERAP1, Leu-AMC fluorescence, 60 min. inhibition, % at 10.7 µM. 0.15% of 340,000 active. AID 652197;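 active = mean replicate inhibition of at least 30%, or all replicates individually reaching that 30% level; inactive = mean below 30% and not every replicate reaching it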
Cneo AK release = Cryptococcus neoformans lysis via adenylate kinase release. C. neoformans lysis, adenylate kinase release luminescence, 4 h; normalised: neutral wells 0, clomiphene wells 100. lysis activity, % at 15 µM. 0.2% of 360,000 active. AID 651654;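 active = mean lysis activity across replicates of at least 80%, whatever share of replicates individually reach that level; inactive = mean lysis activity below 80%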
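Test system: log-phase Cryptococcus neoformans yeast cells; Quantity: yeast cell density of 5 × 10^6 cells/mL; Buffer or medium: YPD; Doses: single compound concentration per well; Timing: 4 h at 37 °C static, read 1 h later; Measured by: AK luminescence; Read-out basis: lysis from increased AK signal; Control set: Clomiphene as positive control.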
rRNA inh HTS = inhibits bacterial ribosomal RNA function over humanized ribosomes | E. coli WT GFP vs humanized-ribosome RFP mutants, fluorescence, 24 h; hits give low values; DMSO median 0, no signal -100 | GFP signal change (wild-type ribosome), % (concentration not given with the values) | 1.6% of 350,000 active | AID 720706;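 active = significant combined selectivity score with lowered wild-type GFP, culture density cut under 30%, mutant RFP and density less affected; inactive = any of these conditions unmet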
FGF22 binding = FGF22 (human) thermal shift binding. recombinant FGF22 thermal shift, SYPRO orange fluorescence; percent of sucrose octasulfate shift, DMSO zero. 1.5% of 340,000 active. activity (Tm shift, normalised), % at 9.99 µM. AID 651658;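 active = mean Tm shift, scaled 0 neutral to 100 positive control, at about 1.3% or above, every replicate too, limit read from the data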
Target sequence (Q9HCT0 whole entry, looked up): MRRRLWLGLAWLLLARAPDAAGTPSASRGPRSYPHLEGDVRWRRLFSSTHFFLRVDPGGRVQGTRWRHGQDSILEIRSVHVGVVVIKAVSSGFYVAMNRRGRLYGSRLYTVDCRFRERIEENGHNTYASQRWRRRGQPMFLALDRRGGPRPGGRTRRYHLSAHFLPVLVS
Hits are given with their value; 0 = inactive; - = no result shown; [ ] = dose if it differs, or a comment. A selection: hits, their analogues and other compounds. The true share with any hit is near 3.5%.

SMILES	PGC1a acetyl inh	Env fusion inh	ERAP1 inh	Cneo AK release	rRNA inh HTS	FGF22 binding
COc1ccc(-c2nc3cc(C)ccn3c2NCC2CCCO2)cc1OC (stereo unspecified)	0	0	-	0	-	-
O=C(C1CCOCC1)N1CC2(C1)[C@H](c1ccccc1)[C@H](CO)N2Cc1ccccc1F	0	-	-	-	0	-
CCn1c(=O)[nH]c2cc(C(=O)Nc3cc(C)cc(C)c3)ccc2c1=O	-	0	0	-	0	0
O=C(NC1CCN(C(=O)N2c3ccccc3Sc3ccccc32)CC1)c1ccccc1F	0	-	0	0	-20	0
C[C@@H]1CN([C@H](C)CO)C(=O)Cc2cc(NC(=O)Nc3cccc4ccccc34)ccc2O[C@@H]1CN(C)Cc1ccncc1	0	0	0	0	0	0
COc1ccc(S(=O)(=O)N[C@@H]2C=C[C@@H](CC(=O)N3CCC(Cc4ccccc4)CC3)O[C@H]2CO)cc1	0	0	0	95.3	0	0
CC(=O)Nc1ccc(S(=O)(=O)N2CCN(CC3CC4C=CC3C4)CC2)cc1 (stereo unspecified)	0	0	0	-	-22.4	0
CC(C)C[C@H](NC(=O)c1[nH]cnc1C(=O)N[C@@H](Cc1ccccc1)C(=O)OCc1ccccc1)C(=O)OCc1ccccc1	0	0	-	0	0	0
CCN(CCn1cccn1)C(=O)CCc1nnc(-c2ccccc2)o1	-	0	0	-	0	0
O=C(c1ccc2c(c1)OCO2)N1CCCCN2[C@H](C1)[C@H](c1ccc(-c3ccccc3)cc1)[C@@H]2CO	0	-	0	0	0	0
CC(c1ccco1)N(C(=O)c1cccc(S(=O)(=O)N(C)C)c1)c1ccccn1 (stereo unspecified)	0	0	0	0	0	0
O=C(CN1CCCC1)OCCCc1ccccc1	0	0	0	0	0	43.9
CCN1CCN(C(=O)c2ccc3c(c2)N(Cc2ccc(F)cc2)C(=O)c2ccccc2S3=O)CC1 (stereo unspecified)	0	0	0	0	0	0
C[C@@H]1CN([C@H](C)CO)C(=O)c2cc(NC(=O)Nc3ccc(C(F)(F)F)cc3)ccc2O[C@@H](C)CCCCO[C@H]1CN(C)Cc1ccc(C(F)(F)F)cc1	0	64[16.7 µM]	-	0	0	0
O=C(c1ccco1)N1CCN(c2ncnc3c2cnn3-c2ccccc2)CC1	0	-	-	0	-	-
NC(=S)NN=C1c2ccccc2-c2ccccc21	-	0	0	0	0	0
Cc1sc2nc(CN3CCCC3)nc(N3CCN(C(=O)c4ccco4)CC3)c2c1C	0	0	0	-	0	44
COc1ccc(S(=O)(=O)/N=C2/NC(=O)/C(=C\c3cc(OC)c(OC)cc3[N+](=O)[O-])S2)cc1	0	40.3	-	0	-	-
CN(C)Cc1c(O)ccc2c(-c3ccccc3)cc(=O)oc12	0	0	0	-	0	43.0
O=C(CS(=O)(=O)c1ccc(Cl)c(Cl)c1)Nc1ccccc1Cl	0	0	-	0	-	-
O=C(NCc1ccc(Cl)cc1)c1cc([N+](=O)[O-])ccc1Cl	-	0	0	-	0	43
Cc1ccc(CC(=O)Nc2ccccc2N2CCOCC2)cc1C	0	-	-	0	-	-
COc1ccc(CCNC(=O)CCCNC(=O)Cn2cnc3sc(C)c(C)c3c2=O)cc1OC	0	0	0	-	0	44
CC(CCc1ccccc1)NCc1cccc2ccccc12 (stereo unspecified)	0	65.8	0	0	0	0
O=C(NCCNC(=O)c1ccc(-c2cc(Cl)ccc2Cl)o1)c1cnccn1	0	0	0	0	0	44
SMILES	PGC1a acetyl inh	Env fusion inh	ERAP1 inh	Cneo AK release	rRNA inh HTS	FGF22 binding
COc1ccc(NC(=O)COc2nc3ccccc3nc2N2CCOCC2)c(OC)c1	0	0	0	-	0	43
CCC(=O)Nc1ccc2c(c1)C(=O)N(C)[C@@H]1CC[C@@H](CC(=O)NCCc3ccncc3)O[C@H]1CO2	0	0	0	0	0	0
CC1(C)N=C(C(=O)c2ccccc2)N(O)C1(C)O (stereo unspecified)	0	0	-	0	-	-
CN(C)c1ccc(/C=C/c2cccc[n+]2[O-])cc1	0	0	-	0	0	0
CN(C)C(=O)c1cc(C(=O)c2ccc(Cl)cc2Cl)c[nH]1	-	0	0	0	0	0
O=Cc1c(-c2ccc(Cl)cc2)oc2ccc(O)cc12	0	0	0	0	-30.2	0
O=C(N/C(=C/c1ccc(Br)cc1)C(=O)N1CCCC1)c1ccccc1F	0	0	0	0	-	0
O=C(Nc1ccc(Cl)cc1)Nc1ccc(-c2cnco2)cc1	-	0	0	0	-21.9	0
O=C(c1ccc(-c2cc(O)c3ncccc3c2)cc1)N1CCNCC1	0	-	0	0	0	0
COc1cc(C2C3=C(CC(C)(C)CC3=O)NC3=C2C(=O)c2ccccc23)ccc1O (stereo unspecified)	0	0	0	0	-31	0
C[C@@H]1CCCCO[C@@H](CN(C)S(=O)(=O)c2ccccc2)[C@@H](C)CN([C@@H](C)CO)C(=O)c2cc(NC(=O)Nc3cccc4ccccc34)ccc2O1	0	0	0	0	0	0
CC(=O)Nc1ccc(S(=O)(=O)N(Cc2ccccc2)C(C)C)cc1	0	84	-	0	-	-
COC(=O)[C@@]1(Cc2ccccc2)[C@H]2C(=O)N(Cc3ccccc3)C(=O)[C@H]2[C@H]2CN=C(SCC(=O)c3ccccc3)N21	0	0	0	0	0	0
CCOC(=O)c1sc(=S)n(C)c1NC(=O)c1cccc(Br)c1	0	0	0	0	-49	0
C=CCOc1ccc(Br)cc1/C=C1\NC(=S)N(C(C)=O)C1=O	0	0	0	0	-31.8	0
COc1ccc(NC(=O)COc2ccc(C(=O)OCC(=O)N(C(C)C)C(C)C)cc2OC)cc1	0	0	0	0	-27.3	0
CN(CC(=O)Nc1ccc(OC(F)(F)F)cc1)C(=O)Cc1cccs1	0	62	0	0	0	0
COC(=O)C1CCN(C(=O)COC(=O)c2ccc(OC)c(S(=O)(=O)N3CCCc4ccccc43)c2)CC1	-	0	0	-	0	0
Cc1cc(OCC(O)CNC(C)c2ccccc2)ccc1C(C)C (stereo unspecified)	0	82	0	0	0	0
Cc1cc(/C=N/NC(=O)COc2cccc3cccnc23)c(C)n1-c1ccc(O)cc1	-	0	-	-	-	-
CC1(C)CC(NC(=O)c2sc3cc(Cl)ccc3c2Cl)CC(C)(C)N1	0	0	0	-	0	43
